KCC2 mod – KCC2 cotransporter modulators, thallium flux, primary screen, cell-based, HEK293 KCC2, FluoZin-2 fluorescence, MLSMR. KCC2 cells, thallium flux FluoZin-2 fluorescence. B-score of Tl+ flux slope (higher = more flux/activation; lower = inhibition) at 10 µM. 190,000 compounds, 2.2% hits;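 active = thallium flux slope and its plate-corrected score both differing from the plate sample mean at a set confidence after two filtering rounds, in either direction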;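 note: slope of fluorescence scaled to starting intensity during 10 to 20 s after thallium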
ROMK primary – ROMK potassium channel modulators, primary screen, cell-based, thallium flux, MLSMR library; ATP-sensitive inward rectifier potassium channel 1 (Homo sapiens), P48048; Tet-inducible ROMK, thallium flux fluorescence; actives lie on both sides; B-score at 10 µM; 130,000 compounds, 2% hits; AID 1918, 2009;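 active = signal ratio slope over the read window, or its plate-corrected B-score, at least 3 SD from the plate mean, either direction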;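 note: B-score of the F/F0 ratio slope over 7 to 12 s after thallium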
Target sequence (P48048 whole entry, looked up): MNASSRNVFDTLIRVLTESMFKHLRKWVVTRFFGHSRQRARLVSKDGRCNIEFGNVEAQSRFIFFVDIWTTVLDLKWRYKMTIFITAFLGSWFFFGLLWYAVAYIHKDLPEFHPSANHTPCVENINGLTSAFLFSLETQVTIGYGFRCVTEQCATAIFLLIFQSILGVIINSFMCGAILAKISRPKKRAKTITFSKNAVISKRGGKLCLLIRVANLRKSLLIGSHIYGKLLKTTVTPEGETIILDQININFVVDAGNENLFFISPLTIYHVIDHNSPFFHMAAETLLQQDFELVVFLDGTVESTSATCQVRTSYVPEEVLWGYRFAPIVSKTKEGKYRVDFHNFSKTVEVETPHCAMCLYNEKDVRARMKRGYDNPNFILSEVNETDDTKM
WT yeast gro inh – growth inhibition of WT strain, primary screen, mitochondrial fusion inhibitor project, WT and mutant strains, chemical genetic | mitochondrial fusion phenotypic screen | inhibition, % at 10 µM | 190,000 compounds, 2.1% hits | AID 1362, 2008; in the data active = inhibition above about 58%; tested in S. cerevisiae
Diaphorase inh – diaphorase inhibitors and chemical oxidizers, primary screen, counter-screen for diaphorase-coupled primary assays, biochemical, uHTS, resorufin fluorescence; diaphorase resazurin-to-resorufin fluorescence, NADH, 16 min; bacterial (C. kluyveri) enzyme, not human; inhibition, % at 20 µM; 190,000 compounds, 0.69% hits;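 active = primary screen inhibition at 20 µM above a set limit, cut at about 50% in these data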;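 note: plate controls were DMSO with full reaction for no effect and wells lacking NADH for full effect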
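System: Bacterial diaphorase enzyme (C. kluyveri) | Incubation: 16-min room-temperature incubation before reading | Benchmarks: No-NADH positive control and DMSO neutral control | Measured by: Resorufin fluorescence 544/590 nm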
Lmaj promast – Leishmania major promastigote growth inhibition, primary screen; Leishmania major promastigotes, resazurin fluorescence viability; 200,000 compounds, 9% hits; AID 1063, 2008; inhibition, % at 10 µM; in the data active = inhibition above about 50%;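 note: promastigotes grown with compound for 44 hours at 28 °C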
Diaphorase act – compounds boosting diaphorase resazurin reduction – biochemical, uHTS, resorufin fluorescence, counter-screen for diaphorase-coupled primary assays, primary screen; Diaphorase/resazurin coupled assay, 16 min; hits give high values; 1 = vehicle wells, 0 = NADH-free wells; activation factor at 20 µM; 190,000 compounds, 0.005% hits; AID 1229, 2008;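 active = diaphorase activity raised at least twofold by the compound at 20 µM; inactive = activation factor below 2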
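Material: Purified diaphorase enzyme from Clostridium kluyveri | Buffer or medium: 50 mM HEPES pH 7.4 with 4.542 mM MgCl2, 0.005% Tween 20 | Times: 16 min enzyme reaction, ambient temperature | Signal: Red resorufin fluorescence at 544/590 nm excitation/emission | Measure: Increased resorufin signal from activators or reducing compounds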
Active calls of the source: *; . = not tested or not shown. Compounds with a hit are over-represented: about 12% of the library has one in this group of screens.

SMILES	KCC2 mod	ROMK primary	WT yeast gro inh	Diaphorase inh	Lmaj promast	Diaphorase act
CC(=O)Nc1ccc(OCC(O)Cn2ccnc2)cc1 (stereo not given)	.	-1	-13	.	-5	.
O=C(N/N=C1\CCc2ccccc21)c1ccccc1O	0.84	.	30	-4	-5	1
CCOc1ccc(OCCCCNC(C)(C)C)cc1	0.27	-0.23	4	36	98*	0.6
COc1ccc(N(C(C)=O)S(=O)(=O)c2cccs2)cc1	-0.38	-0.11	0	17	0	0.8
CCCCC(=O)Nc1nc(C)c(-c2csc(Nc3ccccc3OC)n2)s1	-0.37	.	13	24	95*	0.8
COc1ccc(C2c3c(ncn(CCN4CCOCC4)c3=N)Oc3ccc4ccccc4c32)cc1OC (stereo not given)	1.9	.	4	-6	100*	1.1
CCN1C(=O)c2cccc3c(S(=O)(=O)NCc4cccnc4)ccc1c23	-1.7	0.011	-1	9	70*	0.9
C=CCn1c(CSCc2ccc(Cl)cc2)nnc1SCC(=O)NCc1ccccc1	-1.9	-3*	12	13	-1	0.9
CCOC(=O)c1c(C)[nH]c(N=Nc2cccc(OC)c2)c1C	1	0.51	67	16	6	0.8
CCCCSc1nc(C)cc(SCC(=O)N/N=C/c2cccc(OC)c2O)n1	-0.26	-0.86	17	10	99*	0.9
COCCNC(=S)Nc1ccc(S(=O)(=O)Nc2ncccn2)cc1	0.016	1	7	-8	2	1.1
O=C(O)c1ccccc1C(=O)N1CC=C(c2ccccc2)CC1	.	.	2	11	90*	0.9
O=[N+]([O-])c1ccc2nnn(O)c2c1	0.26	0.56	6	14	-7	0.9
CCOc1ccc(C2C(C(=O)c3ccc(C)o3)=C(O)C(=O)N2CCCN(CC)CC)cc1 (stereo not given)	0.58	0.63	.	.	.	.
Cc1cc(NC(=O)Nc2ccc(Cl)c(Cl)c2)n(-c2ccccc2)n1	0.64	.	.	.	.	.
O=C(CC(Nc1ccccc1)c1ccccc1)C1CC1 (stereo not given)	-0.047	.	.	.	.	.
CCOC(=O)c1cnc(COc2ccc(OC)cc2)[nH]c1=O	0.41	.	.	.	.	.
Cc1cccc(N2CCN(C(=O)C3CCN(S(=O)(=O)c4cccc5cccnc45)CC3)CC2C)c1 (stereo not given)	-0.44	.	11	16	14	0.8
CCOc1ccc(NC(=O)CCC(=O)c2ccc(-c3ccccc3)cc2)cc1	0.94	-0.044	-20	-2	50*	1
O=C(Nc1ccccc1)OC1CCC2CC1CCC2OC(=O)Nc1ccccc1 (stereo not given)	0.56	0.062	67*	10	41	0.9
O=C(/C=C/c1cccc(F)c1)N1CCN(c2ncccn2)CC1	-0.041	-0.036	2	9	-10	0.9
COc1cc2c(cc1OC)C(COc1ccccc1OC)N(C(=O)c1ccco1)CC2 (stereo not given)	-0.96	0.42	15	8	7	0.9
CCc1ccc(Nc2nnc(SCC(=O)N(C)CC(=O)Nc3ccccc3CC)s2)cc1	-3.6	0.21	-18	4	73*	1
O=C(c1ccc2c(c1)OCO2)C1CCCN(C2CCN(CCc3ccccc3)CC2)C1 (stereo not given)	.	-0.34	2	14	98*	0.9
COc1ccc(F)cc1S(=O)(=O)N1CCN(Cc2ccc3c(c2)OCO3)CC1	0.8	.	5	10	12	0.9
SMILES	KCC2 mod	ROMK primary	WT yeast gro inh	Diaphorase inh	Lmaj promast	Diaphorase act
O=C(CCc1ccc(S(=O)(=O)NCCc2ccccc2)cc1)N1CCN(Cc2ccc3c(c2)OCO3)CC1	-1.2	-0.87	-6	23	78*	0.8
CNc1oc(-c2ccc(C)cc2)nc1P(=O)(c1ccccc1)c1ccccc1	0.046	-0.59	49	12	22	0.9
CC(=O)Nc1ncc(Cc2cc(Cl)ccc2Cl)s1	0.51	-0.31	76*	16	20	0.8
C=CCN(CC=C)CC(O)CN(c1cc([N+](=O)[O-])ccc1OC)S(=O)(=O)c1ccccc1 (stereo not given)	-0.64	.	-22	2	64*	1
O=S(=O)(c1ccc(F)cc1)N(CCO)CC(O)Cn1c2ccccc2c2ccccc21 (stereo not given)	-0.26	-1.1	27	18	25	0.8
CCCN(CC1CC1)C(=S)Nc1ccc(Oc2ccccc2)cc1	0.71	-0.017	49	11	17	0.9
CC(NC(=O)c1ccco1)C(=O)N1CCc2ccccc2C1 (stereo not given)	.	.	.	6	-2	0.9
COc1ccc(S(=O)(=O)N2CCC(C(=O)N3CCCCCC3)CC2)cc1	0.23	.	7	-5	-8	1.1
Clc1ccc(-c2c[n+](Cc3cccc(Cl)c3)c3n2CCC3)cc1	0.0088	-0.97	-10	4	100*	1
CCCCC(=O)Nc1cccc(C(=O)N/N=C/c2ccc(OC)cc2OC)c1	-0.94	0.13	10	10	100*	0.9
O=C(NCC(c1cccnc1)N1CCN(c2ccccc2F)CC1)OCc1ccccc1 (stereo not given)	-1.4	-1.4	30	19	96*	0.8
CCCCc1ccc(NC(=O)N2CCNC(=O)C2CC(=O)Nc2ccsc2C(=O)OC)cc1 (stereo not given)	1.1	0.23	.	.	.	.
COc1ccc(C(=O)Nc2ccc3oc(Cc4ccc(Cl)cc4)nc3c2)cc1OC	-0.66	.	7	23	-5	0.8
CCOC(=O)N1CCN(CC(=O)Nc2ccc(Oc3ccccc3)cc2)CC1	-0.079	.	.	2	97*	1
O=C(Cn1nc(Cc2cccnc2)c2ccccc2c1=O)Nc1ccccc1F	0.17	-0.11	.	.	.	.
COc1ccccc1NC(=S)Nc1cccc2cnccc12	1.7	.	10	65*	7	0.4
Cn1c(/C(C#N)=C(\O)CN2CCN(Cc3ccccc3)CC2)nc2ccccc21	-6.1*	-1.1	-3	26	-3	0.7
COCCNCC(O)CON=C1c2ccccc2-c2ccccc21 (stereo not given)	0.63	0.094	12	9	40	0.9
COc1ccc(S(=O)(=O)N(CCc2ccccc2)CC(=O)NC(C)C)cc1	.	-0.044	11	16	-1	0.8
CCN1C(c2ccccc2)C(C)C(=O)C(C)C1c1ccccc1 (stereo not given)	1.1	-0.042	81*	14	0	0.9
